Assay [1] deals with Epidermal growth factor receptor and ErbB2 (HER1 and HER2) (Homo sapiens) (UniProt P04626+P00533). Nature of the assay: Selectivity for erbB2 over EGFR. The assay is classed as protein assay. An outline of the steps: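 Cell selectivity: IC50 ratio between two NIH3T3 lines run under identical conditions, one carrying human EGFR and one carrying the EGFR-extracellular/erbB2-intracellular chimera. Each line takes 2 h inhibitor, then 15 min human recombinant EGF. Phosphotyrosine measured with HRP-PY-54 and TMB at 450 nm.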

Assay [2] concerns the target T1, Receptor tyrosine-protein kinase erbB-2 (Homo sapiens, UniProt P04626). The experiment in a line: Inhibition of erbB2 in NH3T3 cells. The class given is cell-based. An outline of the steps:
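NIH3T3 cells expressing a chimera of EGFR extracellular and erbB2 intracellular domains are plated, exposed to inhibitor for 2 h, then stimulated with human recombinant EGF for 15 min. Receptor phosphotyrosine read with HRP-PY-54 antibody and TMB, A450. IC50 is the mean of at least two experiments.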

Assay [3] concerns the target T1, Receptor tyrosine-protein kinase erbB-2. Nature of the assay: Inhibition of erbB2 expressed in Sf9 cells. An outline of the steps: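 GST-tagged erbB2 intracellular domain (residues 675–1255) made in baculovirus/Sf9 and purified; ~15 ng enzyme phosphorylates poly(Glu,Tyr) with 1 mM ATP plus inhibitor over 6 min. Phosphotyrosine detected by HRP-PY-54 antibody and TMB, A450. IC50 is the mean of at least two experiments.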

T1 sequence (P04626 whole entry, the tested form may be a part): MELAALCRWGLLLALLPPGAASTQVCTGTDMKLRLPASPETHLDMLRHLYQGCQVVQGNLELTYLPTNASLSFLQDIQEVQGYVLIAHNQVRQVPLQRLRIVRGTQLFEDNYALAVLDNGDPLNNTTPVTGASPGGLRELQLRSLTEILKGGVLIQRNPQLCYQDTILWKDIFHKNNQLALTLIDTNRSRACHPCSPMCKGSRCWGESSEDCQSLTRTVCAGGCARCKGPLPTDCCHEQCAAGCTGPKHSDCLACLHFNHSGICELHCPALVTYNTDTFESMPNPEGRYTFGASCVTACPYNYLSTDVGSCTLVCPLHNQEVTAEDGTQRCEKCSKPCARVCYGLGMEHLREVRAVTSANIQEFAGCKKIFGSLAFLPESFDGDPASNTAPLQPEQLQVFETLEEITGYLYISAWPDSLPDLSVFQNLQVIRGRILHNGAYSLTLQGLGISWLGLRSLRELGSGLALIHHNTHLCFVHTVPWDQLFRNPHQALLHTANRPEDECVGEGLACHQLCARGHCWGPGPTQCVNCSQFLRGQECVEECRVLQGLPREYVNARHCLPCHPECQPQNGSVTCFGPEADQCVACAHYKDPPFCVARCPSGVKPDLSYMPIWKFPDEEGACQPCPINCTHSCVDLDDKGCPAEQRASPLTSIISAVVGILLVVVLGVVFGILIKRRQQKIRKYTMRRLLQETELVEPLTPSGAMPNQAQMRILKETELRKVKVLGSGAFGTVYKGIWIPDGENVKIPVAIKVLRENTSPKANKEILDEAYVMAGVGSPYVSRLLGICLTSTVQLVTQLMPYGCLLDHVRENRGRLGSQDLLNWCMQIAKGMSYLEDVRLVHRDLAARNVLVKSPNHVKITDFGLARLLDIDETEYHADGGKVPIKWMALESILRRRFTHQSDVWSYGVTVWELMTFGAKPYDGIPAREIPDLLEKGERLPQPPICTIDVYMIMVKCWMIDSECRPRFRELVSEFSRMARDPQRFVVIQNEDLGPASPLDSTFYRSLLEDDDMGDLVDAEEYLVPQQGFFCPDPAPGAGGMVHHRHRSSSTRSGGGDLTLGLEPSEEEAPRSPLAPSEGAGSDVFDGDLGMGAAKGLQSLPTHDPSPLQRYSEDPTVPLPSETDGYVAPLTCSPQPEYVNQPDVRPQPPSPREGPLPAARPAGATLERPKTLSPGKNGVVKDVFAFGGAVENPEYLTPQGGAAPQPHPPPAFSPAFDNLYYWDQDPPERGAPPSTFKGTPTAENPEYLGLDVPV

The term IC50 denotes the concentration that inhibits the measured activity by half. Read a low IC50 as higher potency. As to `Cc1cc(Nc2ncnc3cnc(N(C)C)cc23)ccc1OC1CCN(C(=O)CC(C)(C)C)CC1`, in assay [1], the Selectivity ratio is more than 230. Besides, the IC50 was less than 10 nM in assay [2] and 51 nM in assay [3].

In the case of `Cc1cc(Nc2ncnc3cnc(N4CCOCC4)cc23)ccc1OC1CCN(C(=O)Nc2c(F)cccc2F)CC1`, the Selectivity ratio in assay [1] stood at 210. The IC50 in assay [2] stood at 16 nM; in assay [3], 7 nM.

With `COCC(=O)NCC#Cc1ccc2ncnc(Nc3ccc(OC4CCN(C(=O)CC(C)(C)C)CC4)c(C)c3)c2c1`, the Selectivity ratio in assay [1] came to 400. The half-maximal inhibitory concentration (IC50) in assay [2] was 16 nM; in assay [3], 94 nM.

Regarding `CNC(=O)c1ccc(Oc2ccc(Nc3ncnc4ccc(C#CCNC(=O)COC)cc34)cc2C)cc1`, in assay [3], the IC50 is more than 10000 nM.

For `COCCOc1ccc2ncnc(Nc3ccc(OC4CCN(C(=O)C5CCCC5)CC4)c(C)c3)c2c1`, the Selectivity ratio in assay [1] is more than 350. Moreover, the IC50 in assay [2] was 29 nM; in assay [3], 44 nM.

`CNc1cc2c(Nc3ccc(OC4CCN(C(=O)Nc5c(F)cccc5F)CC4)c(C)c3)ncnc2cn1`: the Selectivity ratio in assay [1] amounted to 25. The values for the IC50 in assay [2] and in assay [3] were 180 nM and 25 nM, respectively.

For the compound `Cc1cc(Nc2ncnc3cnc(N(C)C)cc23)ccc1Oc1ccc(C(=O)NCC(C)(C)C)cc1`, the Selectivity ratio in assay [1] is more than 770. The IC50 was less than 10 nM in assay [2] and 48 nM in assay [3].

For `Cc1cc(Nc2ncnc3ccc(OCCCN4CCOCC4)cc23)ccc1OC1CCN(C(=O)CC(C)(C)C)CC1`, the Selectivity ratio in assay [1] was more than 290. For the same compound, the half-maximal inhibitory concentration (IC50) came out at 34 nM in assay [2] and 75 nM in assay [3].

As to `COCC(=O)NCC#Cc1ccc2ncnc(Nc3ccc(Oc4cccc(C(=O)N(C)C)c4)c(C)c3)c2c1`, the IC50 in assay [3] is more than 10000 nM.

With `Cc1cc(Nc2ncnc3ccc(OCCCN4CCOCC4)cc23)ccc1OC1CCN(C(=O)Nc2c(F)cccc2F)CC1`, the Selectivity ratio in assay [1] amounted to 32. In addition, the IC50 in assay [2] and in assay [3] was 55 nM each time.

`Cc1cc(Nc2ncnc3cnc(N4CCOCC4)cc23)ccc1OC1CCN(C(=O)CC(C)(C)C)CC1`: the Selectivity ratio in assay [1] is more than 1000. In addition, the values for the IC50 in assay [2] and in assay [3] were less than 10 nM and 23 nM, respectively.

Regarding `COc1cc2ncnc(Nc3ccc(Oc4ccc(C(=O)NCC(C)(C)C)cc4)c(C)c3)c2cc1OC`, the Selectivity ratio in assay [1] was found to be 1. Moreover, the IC50 is 310 nM in assay [2] and 77 nM in assay [3].

As for `COCCOc1ccc2ncnc(Nc3ccc(OC4CCN(C(=O)Nc5c(F)cccc5F)CC4)c(C)c3)c2c1`, the Selectivity ratio in assay [1] was more than 300. Further, the IC50 in assay [2] stood at 33 nM; in assay [3] it was 27 nM.

With `COc1cc2ncnc(Nc3ccc(OC4CCN(C(=O)CC(C)(C)C)CC4)c(C)c3)c2cc1OC`, the Selectivity ratio in assay [1] was more than 130. Further, the IC50 in assay [2] worked out at 76 nM; in assay [3], 100 nM.

Regarding `COc1ccc2ncnc(Nc3ccc(OC4CCN(C(=O)Nc5c(F)cccc5F)CC4)c(C)c3)c2c1`, in assay [1], the Selectivity ratio came to 11. Moreover, the IC50 is 250 nM in assay [2] and 46 nM in assay [3].

On to `COCCOc1ccc2ncnc(Nc3ccc(OC4CCN(C(=O)CC(C)(C)C)CC4)c(C)c3)c2c1`, for which, in assay [1], the Selectivity ratio is more than 500. For the same compound, the results for the IC50 in assay [2] and in assay [3] were 19 nM and 120 nM, respectively.

In the case of `CNc1cc2c(Nc3ccc(Oc4ccc(C(=O)NCC(C)(C)C)cc4)c(C)c3)ncnc2cn1`, the Selectivity ratio in assay [1] was found to be 230. The values for the IC50 in assay [2] and in assay [3] were 13 nM and 30 nM, respectively.

`COCC(=O)NCC#Cc1ccc2ncnc(Nc3ccc(OC4CCN(C(=O)COC)CC4)c(C)c3)c2c1` registered an IC50 in assay [3] of more than 10000 nM.

Regarding `CNC(=O)c1cccc(Oc2ccc(Nc3ncnc4ccc(C#CCNC(=O)COC)cc34)cc2C)c1`, in assay [3], the IC50 is more than 10000 nM.

As for `Cc1cc(Nc2ncnc3cnc(NCCN4CCOCC4)cc23)ccc1Oc1ccc(C(=O)NCC(C)(C)C)cc1`, the Selectivity ratio in assay [1] was determined as 230. For the same compound, the half-inhibitory concentration (IC50) in assay [2] worked out at 15 nM; in assay [3], 280 nM.

Regarding `COCC(=O)NCC#Cc1ccc2ncnc(Nc3ccc(Oc4ccc(C(=O)Nc5ccccc5)cc4)c(C)c3)c2c1`, the IC50 in assay [3] was more than 10000 nM.

Regarding `COCCOc1cc2ncnc(Nc3ccc(OC4CCN(C(=O)CC(C)(C)C)CC4)c(C)c3)c2cc1OCCOC`, the Selectivity ratio in assay [1] turned out to be 11. Moreover, the IC50 in assay [2] came out at 530 nM; in assay [3] it was 260 nM.

In the case of `COc1cc2ncnc(Nc3ccc(OC4CCN(C(=O)Nc5c(F)cccc5F)CC4)c(C)c3)c2cc1OC`, in assay [1], the Selectivity ratio came to 23. The IC50 came to 67 nM in assay [2] and 19 nM in assay [3].

In the case of `COCC(=O)NCC#Cc1ccc2ncnc(Nc3ccc(OC4CCN(C(=O)Nc5c(F)cccc5F)CC4)c(C)c3)c2c1`, in assay [1], the Selectivity ratio is more than 53. Besides, the IC50 was 190 nM in assay [2] and 76 nM in assay [3].

Take `COCC(=O)NCC#Cc1ccc2ncnc(Nc3ccc(Oc4cccc(C(=O)NCC(C)(C)C)c4)c(C)c3)c2c1`: the Selectivity ratio in assay [1] stood at 91. Also, the IC50 in assay [2] came out at 110 nM; in assay [3], 130 nM.

With `COCC(=O)NCC#Cc1ccc2ncnc(Nc3ccc(OC4CCN(C(=O)C5CCCO5)CC4)c(C)c3)c2c1` (configuration not stated), the results for the IC50 in assay [2] and in assay [3] were 2900 nM and 550 nM, respectively.

`COCC(=O)NCC#Cc1ccc2ncnc(Nc3ccc(Oc4cccc(C(=O)Nc5ccccc5)c4)c(C)c3)c2c1`: in assay [3], the IC50 was found to be 140 nM.

As to `COCCOc1cc2ncnc(Nc3ccc(OC4CCN(C(=O)C5CCCC5)CC4)c(C)c3)c2cc1OCCOC`, the Selectivity ratio in assay [1] is more than 19. Also, the results for the IC50 in assay [2] and in assay [3] were 530 nM and 77 nM, respectively.

Turning to `Cc1cc(Nc2ncnc3cnc(N(C)C)cc23)ccc1OC1CCN(C(=O)Nc2c(F)cccc2F)CC1`, the Selectivity ratio in assay [1] stood at 68. Moreover, the figures for the IC50 in assay [2] and in assay [3] were 20 nM and 21 nM, respectively.

As to `Cc1cc(Nc2ncnc3cnc(N4CCCC4)cc23)ccc1Oc1ccc(C(=O)NCC(C)(C)C)cc1`, the Selectivity ratio in assay [1] was more than 100. The IC50 in assay [2] is less than 10 nM; in assay [3] it was 36 nM.

With `COCC(=O)NCC#Cc1ccc2ncnc(Nc3ccc(OC4CCN(C(C)=O)CC4)c(C)c3)c2c1`, the IC50 in assay [3] is more than 10000 nM.

With `COCC(=O)NCC#Cc1ccc2ncnc(Nc3ccc(OC4CCNCC4)c(C)c3)c2c1`, the IC50 in assay [3] was more than 10000 nM.

On to `COCCOc1cc2ncnc(Nc3ccc(OC4CCN(C(=O)Nc5c(F)cccc5F)CC4)c(C)c3)c2cc1OCCOC`, for which the Selectivity ratio in assay [1] was determined as 6.5. The IC50 in assay [2] is 840 nM; in assay [3] it was 230 nM.

`COCC(=O)NCC#Cc1ccc2ncnc(Nc3ccc(Oc4cccc(C(=O)NC(C)(C)C)c4)c(C)c3)c2c1`: the Selectivity ratio in assay [1] amounted to 250. For the same compound, the results for the IC50 in assay [2] and in assay [3] were 30 nM and 18 nM, respectively.

As to `COCC(=O)NCC#Cc1ccc2ncnc(Nc3ccc(OC4CCN(C(=O)C5CCC5)CC4)c(C)c3)c2c1`, the Selectivity ratio in assay [1] is more than 200. In addition, the figures for the IC50 in assay [2] and in assay [3] were 51 nM and 150 nM, respectively.

The compound `COc1ccc2ncnc(Nc3ccc(OC4CCN(C(=O)CC(C)(C)C)CC4)c(C)c3)c2c1` registered an IC50 in assay [3] of 96 nM. This lies in the double-digit nanomolar range.

As for `COCC(=O)NCC#Cc1ccc2ncnc(Nc3ccc(OC4CCN(C)CC4)c(C)c3)c2c1`, the IC50 in assay [3] is more than 10000 nM.

Turning to `COCC(=O)NCC#Cc1ccc2ncnc(Nc3ccc(Oc4ccc(C(=O)N(C)C)cc4)c(C)c3)c2c1`, in assay [3], the IC50 is more than 10000 nM.

On to `COCC(=O)NCC#Cc1ccc2ncnc(Nc3ccc(Oc4ccc(C(=O)NC(C)(C)C)cc4)c(C)c3)c2c1`, for which the IC50 in assay [3] is more than 10000 nM.

Source of the values: ChEMBL document CHEMBL1144645, “The discovery of highly selective erbB2 (Her2) inhibitors for the treatment of cancer” (Bioorg Med Chem Lett, 2007).
